Source: publication PMC4711262 (Journal of thrombosis and haemostasis : JTH, 2011)
Each block holds one compound with its values, some of them ahead of it. Residues, ends and D or L forms follow the SMILES beside them. *: point of attachment. AMC = Cc1cc(=O)oc2cc(N*)ccc12; Cbz = O=C(OCc1ccccc1)*

Columns and labels:
POP [1] = molecular target: T1, POP (Homo sapiens, UniProt P48147); conditions: cited from earlier work
T1 sequence (P48147 1-710): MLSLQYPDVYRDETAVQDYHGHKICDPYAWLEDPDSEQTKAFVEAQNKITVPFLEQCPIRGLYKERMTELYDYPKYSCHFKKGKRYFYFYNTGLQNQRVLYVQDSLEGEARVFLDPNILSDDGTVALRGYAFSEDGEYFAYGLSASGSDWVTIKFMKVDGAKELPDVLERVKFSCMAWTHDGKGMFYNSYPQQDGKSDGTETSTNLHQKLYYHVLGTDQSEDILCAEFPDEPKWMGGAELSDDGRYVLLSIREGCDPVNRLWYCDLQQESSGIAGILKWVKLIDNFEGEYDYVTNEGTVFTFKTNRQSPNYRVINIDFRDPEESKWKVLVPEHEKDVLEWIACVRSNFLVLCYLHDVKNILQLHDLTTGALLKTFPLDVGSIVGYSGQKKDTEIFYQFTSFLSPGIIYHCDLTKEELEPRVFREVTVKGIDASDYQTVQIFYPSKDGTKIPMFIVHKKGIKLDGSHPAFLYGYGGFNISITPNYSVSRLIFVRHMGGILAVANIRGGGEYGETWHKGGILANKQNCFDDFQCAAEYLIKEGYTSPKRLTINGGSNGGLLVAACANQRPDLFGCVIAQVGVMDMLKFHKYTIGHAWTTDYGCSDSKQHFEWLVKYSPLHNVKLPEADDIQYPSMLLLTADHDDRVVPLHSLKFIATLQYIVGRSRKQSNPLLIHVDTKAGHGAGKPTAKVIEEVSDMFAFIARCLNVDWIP

DPPIV [2] = molecular target: T2, DPPIV (Homo sapiens, UniProt P27487); experiment: Enzyme assay with fluorogenic substrate, DPPIV; type: biochemical
T2 sequence (P27487 whole entry, species assumed): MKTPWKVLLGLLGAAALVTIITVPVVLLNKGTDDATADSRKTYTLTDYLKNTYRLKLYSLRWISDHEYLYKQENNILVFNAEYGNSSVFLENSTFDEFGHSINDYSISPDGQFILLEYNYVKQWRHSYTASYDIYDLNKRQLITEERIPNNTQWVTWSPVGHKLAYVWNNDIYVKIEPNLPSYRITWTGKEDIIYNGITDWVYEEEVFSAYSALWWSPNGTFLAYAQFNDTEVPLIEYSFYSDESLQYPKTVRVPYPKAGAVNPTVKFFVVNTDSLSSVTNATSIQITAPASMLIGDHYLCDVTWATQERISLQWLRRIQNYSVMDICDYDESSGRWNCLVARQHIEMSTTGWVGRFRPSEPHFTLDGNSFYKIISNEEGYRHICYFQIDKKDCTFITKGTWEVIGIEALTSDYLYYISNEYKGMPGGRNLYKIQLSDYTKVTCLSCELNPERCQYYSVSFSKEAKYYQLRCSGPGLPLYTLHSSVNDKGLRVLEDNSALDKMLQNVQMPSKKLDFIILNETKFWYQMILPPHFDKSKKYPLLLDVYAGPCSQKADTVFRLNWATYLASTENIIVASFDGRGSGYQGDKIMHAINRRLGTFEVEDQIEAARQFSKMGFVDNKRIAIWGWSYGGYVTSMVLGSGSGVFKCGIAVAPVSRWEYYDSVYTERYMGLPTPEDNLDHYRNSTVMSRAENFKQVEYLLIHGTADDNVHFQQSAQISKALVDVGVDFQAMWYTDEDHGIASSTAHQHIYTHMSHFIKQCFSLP

[3] = pH 7.8; cited from earlier work
DPPIV [4] = molecular target: T2, DPPIV; conditions: cited from earlier work
POP [5] = molecular target: T1, POP; experiment: Enzyme assay with fluorogenic substrate, POP; type: biochemical; conditions: 100 nM inhibitor; in buffer
APCE and POP = type: biochemical, human; conditions: non-POP-supplemented plasma; 10 μM inhibitor; 100 μM substrate
Method in brief: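 Pooled plasma from four donors, with or without 0.05 μg added POP, was assayed with 10 μM inhibitor or no inhibitor. Cleavage was compared with uninhibited plasma. Values are mean ± SD of three experiments.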

APCE/FAP = molecular target: T3, APCE/FAP (Homo sapiens, UniProt Q12884); experiment: Enzyme assay with fluorogenic substrate, APCE/FAP; type: biochemical; conditions: 10 μM inhibitor
T3 sequence (Q12884 24-760 limits assumed): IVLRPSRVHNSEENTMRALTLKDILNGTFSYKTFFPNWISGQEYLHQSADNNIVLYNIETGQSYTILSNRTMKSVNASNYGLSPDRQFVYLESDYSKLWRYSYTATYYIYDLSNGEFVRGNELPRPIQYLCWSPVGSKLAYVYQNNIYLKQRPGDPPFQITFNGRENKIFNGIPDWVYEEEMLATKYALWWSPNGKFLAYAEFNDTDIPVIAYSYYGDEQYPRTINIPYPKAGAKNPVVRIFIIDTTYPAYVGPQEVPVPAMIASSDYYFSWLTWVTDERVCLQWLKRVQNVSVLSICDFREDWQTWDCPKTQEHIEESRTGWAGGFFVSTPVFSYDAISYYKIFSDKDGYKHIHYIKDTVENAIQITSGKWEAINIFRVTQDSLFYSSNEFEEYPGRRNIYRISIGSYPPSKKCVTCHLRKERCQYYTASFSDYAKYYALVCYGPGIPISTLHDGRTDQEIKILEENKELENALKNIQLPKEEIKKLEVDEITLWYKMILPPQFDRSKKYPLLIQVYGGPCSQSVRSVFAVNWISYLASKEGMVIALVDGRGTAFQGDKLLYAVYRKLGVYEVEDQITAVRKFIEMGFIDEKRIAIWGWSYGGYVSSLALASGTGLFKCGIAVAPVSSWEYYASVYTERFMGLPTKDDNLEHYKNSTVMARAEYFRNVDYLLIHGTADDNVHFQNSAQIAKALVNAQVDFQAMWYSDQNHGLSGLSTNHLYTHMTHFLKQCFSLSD

Compound: Cc1cc(=O)oc2cc(NC(=O)[C@@H]3CCCN3C(=O)CN)ccc12 [GP-AMC] (H-Gly-Pro-{AMC})
cleavage by POP (POP [1]): not cleaved

DPPIV selectivity (DPPIV [2]; Ki(app) (DPPIV)/Ki(app) (APCE/FAP)): 19
Compound: CC(=O)N[C@@H](CCCNC(=N)N)C(=O)NCC(=O)NCC(=O)N1CCC[C@H]1B(O)O [Inhibitor no. 2, Ac-Arg-Gly-Gly-L-boroPro]

Compound: CC(C)[C@H](N)C(=O)N1CCC[C@H]1B(O)O [Val-boroPro]
stability of inhibitory activity in aqueous media [3]: rapidly loses inhibitory activity

Compound: Cc1cc(=O)oc2cc(NC(=O)[C@@H]3CCCN3C(=O)CNC(=O)OCc3ccccc3)ccc12 [Z-GP-AMC, benzyloxycarbonyl (Z)-GP-AMC] (Cbz-Gly-Pro-{AMC})
cleavage by DPPIV (DPPIV [4]): not cleaved

inhibitory activity towards DPPIV (DPPIV [2]; 10 μM inhibitor): no inhibitory activity | inhibition of POP (POP [5]): total inhibition | inhibitory activity towards APCE/FAP (APCE/FAP): no inhibitory activity
Compound: acetyl-KLR-L-boroPro
inhibition of MEPLGRQLTSGP-AMC cleavage in plasma (APCE and POP): not inhibited
